One assay concerns Myzus persicae. As to the kind of experiment: Antifeedant activity against Myzus persicae apterous adults. The assay is classed as functional, organism-based. In outline:
(§1)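 Choice feeding bioassay using adult beetles, newly emerged fifth-instar larvae or apterous adult aphids. Percent feeding inhibition (FI) and percent settling inhibition (SI) were calculated as previously described. Compounds giving FR/SI > 50% were taken into a dose-response test, with EC50 (dose giving 50% feeding reduction) obtained by linear regression of %FR or %SI on log dose.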

Assay [1] deals with Leptinotarsa decemlineata. The assay is described as follows: Antifeedant activity against Leptinotarsa decemlineata adults at 50 ug/cm'2 by choice test. The format is functional. In outline: as §1
The subject of assay [2] is Leptinotarsa decemlineata. As to the kind of experiment: Antifeedant activity against Leptinotarsa decemlineata adults by choice test. The assay is classed as functional, organism-based. In outline:
as §1

The subject of assay [3] is Leptinotarsa decemlineata. The assay is described as follows: Antifeedant activity against Leptinotarsa decemlineata adults at 50 ug/cm'2 by no-choice test. The format is functional.
For assay [4], the system named is Leptinotarsa decemlineata. The assay is described as follows: Antifeedant activity against Leptinotarsa decemlineata adults by no-choice test. The format is functional, organism-based.
Assay [5] relates to Leptinotarsa decemlineata. The assay is described as follows: Insecticidal activity against Leptinotarsa decemlineata adults assessed as mortality at 10 ug/insect dosed in to hemolymph injection after 72 hrs. The format is functional. In outline:
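Adult Colorado potato beetles, 20 per compound, each injected into the hemolymph with 10 µg of compound dissolved in DMSO. Mortality was scored for up to 3 days after injection. Percent mortality was analysed with contingency tables and corrected by Abbott's formula.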

The test system of assay [6] is Spodoptera littoralis. The assay is described as follows: Antifeedant activity against fifth instar Spodoptera littoralis L6 larvae at 50 ug/cm'2. The format is functional. In outline:
as §1

Assay [7] relates to Spodoptera littoralis. The assay is described as follows: Antifeedant activity against fifth instar Spodoptera littoralis L6 larvae. The format is functional, organism-based. In outline:
as §1

Assay [8] deals with Spodoptera littoralis. The assay is described as follows: Antifeedant activity against fifth instar Spodoptera littoralis L6 larvae assessed as weight gain at 20 ug/insect, po relative to control. The assay is classed as functional. In outline:
(§2)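 Larval consumption and biomass gain were expressed as % of control. Significance versus control was tested at p < 0.05 with LSD. A second ANCOVA was run on biomass gain with food consumption as covariate to detect postingestive effects.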

For assay [9], the system named is Spodoptera littoralis. The assay is described as follows: Antifeedant activity against fifth instar Spodoptera littoralis L6 larvae assessed as food consumption at 20 ug/insect, po relative to control. The format is functional. A digest of the protocol: as §2
For assay [10], the system named is Spodoptera littoralis. The assay is described as follows: Antifeedant activity against fifth instar Spodoptera littoralis L6 larvae at 100 ug/cm'2. The assay is classed as functional. A digest of the protocol: as §1
Another assay deals with Fusarium verticillioides. As to the kind of experiment: Antifungal activity against Fusarium moniliforme assessed as inhibition of mycelial growth at 0.5 mg/mL. The assay is classed as functional. The following applies: read-out: GI. A digest of the protocol: (§3)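 Single-dose test at 0.5 mg/mL against the plant pathogens; activity estimated as percent mycelial growth inhibition.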

The test system of a further assay is Aspergillus niger. As to the kind of experiment: Antifungal activity against Aspergillus niger assessed as inhibition of mycelial growth at 0.5 mg/mL. The following applies: read-out: GI. The assay is classed as functional. A digest of the protocol:
as §3

In ChEMBL document CHEMBL1155758, “Heliotropium huascoense resin exudate: chemical constituents and defensive properties” (J Nat Prod, 2001) one finds Activity, EC50 and inhibition of growth data, which are given here for 4 compounds.

Molecules are shown by their SMILES. Active and inactive are the calls of the source. No cut-off for these calls is given here.

In the case of `COC(=O)c1ccc(OC)c(C[C@@H]2C(C)(C)C(=O)C=C[C@@]2(C)O)c1`, in the assay with Myzus persicae, the outcome was inactive. The Activity in assay [1] was determined as 55.4%; in assay [3], 81.82%; in assay [5], 0%; in the assay on Spodoptera littoralis [6], 71.8%; with Spodoptera littoralis [8] it was 66.1%; in the assay on Spodoptera littoralis [9], 75.9%. Besides, the EC50 in assay [2] is given as 50 ug.cm'-2; in assay [4], 24.19 ug.cm'-2; in the assay on Spodoptera littoralis [7], 17.4 ug.cm'-2.
On to `COc1ccc(C(=O)O)cc1C[C@@H]1C(C)(C)C(=O)C=C[C@@]1(C)O` (relative stereo), for which the result with Myzus persicae was inactive. In addition, the Activity in [1] was determined as 37%; in assay [3] it was 56.1%; in assay [5], 0%; in the assay with Spodoptera littoralis [6] it was 0%; with Spodoptera littoralis [8], 126.2%; in the assay on Spodoptera littoralis [9], 113.1%. Also, the EC50 is given as above 50 ug.cm'-2 in assay [2], 50 ug.cm'-2 in assay [4] and above 100 ug.cm'-2 in the assay on Spodoptera littoralis [7].
Take `COC(=O)c1ccc2c(c1)C[C@@]1(O2)[C@@H](C)CC[C@@H](O)C1(C)C` [FILIFOLINOL]: in the assay with Myzus persicae, the result was inactive. Besides, the Activity in assay [1] worked out at 16.82%; in assay [3], 42.4%; in assay [5], 20%; in the assay on Spodoptera littoralis [10] it was 34.6%; with Spodoptera littoralis [8], 120.9%; in the assay on Spodoptera littoralis [9], 120.2%. Moreover, the results for the EC50 (in assay [2]; in [4]; with Spodoptera littoralis [7]) were above 50 ug.cm'-2, above 50 ug.cm'-2 and above 100 ug.cm'-2, respectively. Besides, the inhibition of growth at 500 µg/mL with Fusarium verticillioides worked out at 61%; in the assay with Aspergillus niger, 36%.
Take `C[C@@H]1CC[C@@H]2C(C)(C)C[C@]3(C)CC=C[C@]123` [SILPHINENE]: the EC50 in assay [2] came to 0.27 ug.cm'-2; in assay [4] it was 2.7 ug.cm'-2. Besides, in assay [5], the Activity was found to be 24%.
